Results on 14 compounds are retold here after PubChem BioAssay.

Activity calls are given as the source filed them.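 How the source made its calls, unless noted: active means visual image review flags a hit and inhibition of aggregation exceeds 20%; inconclusive means visual hit but inhibition at or below 20%; inactive means no hit on visual image review.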

The nature of assay [1]: inhibitors of TNFa-induced NFkB p65 translocation, primary screen, imaging, HUVEC, MLSMR starter and 10KST1 sets (AID 438;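 active means inhibition above 20% together with a positive visual image hit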;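 further: compound added about 3h40 before a 20 min TNFalpha stimulation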;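 on inhibition: signal is the nuclear over cytoplasmic p65 intensity ratio per well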). Conditions: HUVEC TNFa-induced p65 nuclear translocation; cell count: measured here: nuclei count (cytotoxicity indicator), at 2.08 µM; inhibition: at 2 µM, stronger effect = higher value, 0% TNFa-plus-vehicle, 100% no-TNFa wells.
Assay [2] can be described thus: inhibitors of mutant huntingtin aggregation, primary screen, imaging, exon1htt(103Q)mCFP cells, high-content imaging (AID 483).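 Further: compound exposure lasted 3 days before fixation.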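 On nuclei count: percent of the per-plate median nuclei count of sample wells.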 The settings on record: exon1htt(103Q)mCFP cell line, aggregate imaging, at 2 µM; inhibition of aggregation: stronger effect = higher value; nuclei count: measured here: cell count, toxicity.
The nature of assay [3]: inhibitors of E-selectin induction by TNFa, primary screen, imaging, HUVEC, immunofluorescence, MLSMR starter and 10KST1 sets (AID 487;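 active means visually confirmed hit in the image check and inhibition above 20%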;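 on inhibition: signal is fraction of cell area covered by stained E-selectin grains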;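 on nuclei count: 100% = median nuclei count of all wells on the same plate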). The settings on record: HUVEC TNFalpha-induced E-selectin immunofluorescence imaging, at 2 µM; inhibition: stronger effect = higher value; nuclei count: measured here: cell number, toxicity.
Assay [4] concerns the target Voltage-gated potassium channel subunit beta-2 (Rattus norvegicus) (UniProt P62483). Briefly: KvBeta enzyme negative modulators, primary screen, biochemical, NADPH fluorescence (AID 622;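 active means fluorescence slope higher than the sample average by over 3 SD, cut at about -0.22 in these data, passing the limit was not always enough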;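 further: slope of raw intensity against log time taken from 70 to 1610 s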). Conditions: recombinant KvBeta, 4-cyanobenzaldehyde reduction, at 10 µM, stronger effect = higher value.
For assay [5] the target is unchanged. The assay can be described thus: KvBeta positive modulators, primary screen, biochemical, NADPH fluorescence (AID 623;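 active means NADPH fluorescence slope more negative than the mean of all samples by about 3 SD, 99.7% confidence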;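 further: fluorescence intensity change per second fitted from 20 to 320 s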). The settings on record: Recombinant KvBeta, NADPH fluorescence decrease slope, 10 min; at 10 µM; stronger effect = lower value.
Assay [6] deals with Muscarinic acetylcholine receptor M4 (Homo sapiens) (UniProt P08173). The assay can be described thus: compounds altering M4/GIRK thallium flux, either direction, primary screen, M4 allosteric agonist project, cell-based, HEK293 M4/GIRK, BTC-AM (AID 625;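 active means fluorescence slope after compound addition differing from the mean of all tested samples at 99.7% confidence, mostly higher but some lower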;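 further: thallium influx through GIRK channels coupled to M4 in HEK293 cells with BTC-AM dye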). Conditions: at 10 µM, actives lie on both sides. In short, it runs like this:
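System: HEK293 cells with M4 receptor and GIRK channels | Incubation: Cells overnight at 37 °C, BTC-AM loading 1 h, reads 2 min total | Technique: Kinetic BTC-AM fluorescence sampled at 1 Hz, 10 s pre-addition baseline | Measure: Post-addition slope, 15–24 s, of baseline-normalized fluorescence | Control set: Carbachol positive, DMSO negative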

Assay [7] is described as follows: inhibitors of Sendai virus-induced IRF3 signaling, primary screen, TLR/RLR signaling modifier project, cell-based, Sendai virus stimulus, luciferase, 10K MLSCN set (AID 602276;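 active means inhibition at or above 50% at 10 µM; inactive means inhibition below 50%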;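 further: firefly luciferase from ISG56 promoter only with Renilla not read in this screen; 0% = Sendai virus plus DMSO and 100% = medium plus DMSO without virus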). Conditions: HEK293 RL24 IRF3 luciferase reporter, at 10 µM, stronger effect = higher value.
Assay [8] is described as follows: inhibitors of poly I:C-induced TLR3 signaling, primary screen, cell-based, poly I:C stimulus, luciferase, 10K MLSCN set (AID 602277;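 active means inhibition of the reporter signal at or above 50%; inactive means inhibition below 50%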). Conditions: HEK293-TLR3 RL24 IRF3 luciferase reporter, at 10 µM, stronger effect = higher value.

Voltage-gated potassium channel subunit beta-2 (Rattus norvegicus), sequence (P62483 whole entry, looked up): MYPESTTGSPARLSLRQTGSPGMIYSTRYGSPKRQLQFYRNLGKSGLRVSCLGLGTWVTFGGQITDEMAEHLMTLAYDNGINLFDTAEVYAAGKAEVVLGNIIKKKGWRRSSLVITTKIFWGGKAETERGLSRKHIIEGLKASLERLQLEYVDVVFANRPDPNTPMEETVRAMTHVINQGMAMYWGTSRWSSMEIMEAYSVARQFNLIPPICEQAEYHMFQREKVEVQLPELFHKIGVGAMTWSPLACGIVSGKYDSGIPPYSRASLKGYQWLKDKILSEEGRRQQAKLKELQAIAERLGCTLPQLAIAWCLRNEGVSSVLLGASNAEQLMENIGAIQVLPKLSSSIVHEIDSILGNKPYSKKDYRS
Muscarinic acetylcholine receptor M4 (Homo sapiens), sequence (P08173 whole entry, looked up): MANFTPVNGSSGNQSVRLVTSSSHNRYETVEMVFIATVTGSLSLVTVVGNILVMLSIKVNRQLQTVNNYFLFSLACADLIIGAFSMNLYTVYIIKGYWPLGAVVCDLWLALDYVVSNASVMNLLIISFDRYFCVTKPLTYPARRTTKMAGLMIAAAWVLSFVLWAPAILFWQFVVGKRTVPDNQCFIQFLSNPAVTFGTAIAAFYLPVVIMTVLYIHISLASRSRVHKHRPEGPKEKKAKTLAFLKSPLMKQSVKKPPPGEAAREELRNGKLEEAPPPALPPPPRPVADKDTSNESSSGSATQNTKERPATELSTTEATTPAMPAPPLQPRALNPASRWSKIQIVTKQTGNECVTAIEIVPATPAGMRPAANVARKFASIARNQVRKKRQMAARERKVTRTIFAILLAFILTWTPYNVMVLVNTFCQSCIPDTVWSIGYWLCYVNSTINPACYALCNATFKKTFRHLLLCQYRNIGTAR

As to `O=C(NCc1ccco1)C1CCN(C(=O)c2cc3sccc3n2Cc2ccc(F)cc2)CC1`, the cell count in assay [1] came to 571. Also, the inhibition is -16.7% (inactive) in assay [1], -27.8% (inactive) in assay [3], 17.8% (inactive) in assay [7] and 27.2% (inactive) in assay [8]. For the same compound, in assay [2], the inhibition of aggregation was -0.6% (inactive). In addition, the nuclei count was determined as 122% in assay [2] and 101% in assay [3]. In addition, the fluorescence slope was -0.381 (inactive) in assay [4] and 0.00956 (inactive) in assay [6]. Besides, the NADPH fluorescence slope in assay [5] is -4.5e-05 (inactive).

In the case of `CN(C)c1cccc(N=C2C=C(N3CCOCC3)CC(C)(C)C2)c1`, in assay [1], the cell count turned out to be 473. For the same compound, the inhibition in assay [1] is 2.4% (inactive); in assay [3], -54.6% (inactive); in assay [7], -0.858% (inactive); in assay [8], 16.5% (inactive). Also, the inhibition of aggregation in assay [2] was 8.4% (inactive). The nuclei count in assay [2] worked out at 86.3%; in assay [3], 116%. Moreover, the fluorescence slope in assay [4] was -0.55 (inactive); in assay [6], 0.00498 (inactive). Also, in assay [5], the NADPH fluorescence slope was -1.9e-05 (inactive).

Take `CCC(C)C(NC(=O)C1CCC(C)CC1)C(=O)NCc1cccnc1` (centres undefined): the cell count in assay [1] was 320. Moreover, the inhibition in assay [1] is -13.1% (inactive); in assay [3], 22.9% (inactive); in assay [7], 12.4% (inactive); in assay [8], 4.61% (inactive). Further, the inhibition of aggregation in assay [2] was 1.5% (inactive). In addition, the nuclei count is 103% in assay [2] and 102% in assay [3]. The fluorescence slope is -0.325 (inactive) in assay [4] and 0.00576 (inactive) in assay [6]. Further, in assay [5], the NADPH fluorescence slope was -5.6e-05 (inactive).

As to `COc1ccccc1NC(=O)c1ccc(NC(=O)CSc2nnnn2C)cc1`, the cell count in assay [1] is 253. For the same compound, the inhibition is -3.2% (inactive) in assay [1], -63% (inactive) in assay [3], 12.1% (inactive) in assay [7] and 25.6% (inactive) in assay [8]. For the same compound, in assay [2], the inhibition of aggregation was -0.5% (inactive). In addition, the nuclei count in assay [2] was 85.1%; in assay [3] it was 100%. Further, the fluorescence slope was -0.385 (inactive) in assay [4] and 0.00533 (inactive) in assay [6]. In addition, the NADPH fluorescence slope in assay [5] is -7.2e-05 (inactive).

With `CC(NC(=O)OCc1ccccc1)C(=O)N1CC(O)CC1C(=O)O` (centres undefined), the cell count in assay [1] came to 280. For the same compound, the inhibition is 0.9% (inactive) in assay [1], 26.8% (inactive) in assay [3], 16.9% (inactive) in assay [7] and 22.2% (inactive) in assay [8]. Further, in assay [2], the inhibition of aggregation was 2.6% (inactive). The nuclei count in assay [2] turned out to be 79.3%; in assay [3], 85.4%. The fluorescence slope in assay [4] was -0.562 (inactive); in assay [6], 0.00618 (inactive). In addition, in assay [5], the NADPH fluorescence slope is -1.6e-05 (inactive).

`COc1cccc2cc(C(=O)n3ccc(C)n3)c(=O)oc12`: in assay [1], the cell count came out at 297. Moreover, the inhibition was -8% (inactive) in assay [1], 10.9% (inactive) in assay [3], 13.4% (inactive) in assay [7] and 12.3% (inactive) in assay [8]. Besides, the inhibition of aggregation in assay [2] was -15.2% (inactive). The results for the nuclei count in assay [2] and in assay [3] were 93.5% and 88.2%, respectively. In addition, the fluorescence slope was -0.409 (inactive) in assay [4] and 0.00485 (inactive) in assay [6]. In assay [5], the NADPH fluorescence slope was 1.2e-05 (inactive).

As to `c1cncc(-c2nnc(-c3ccco3)o2)c1`, the cell count in assay [1] amounted to 383. Also, the inhibition in assay [1] was -1.1% (inactive); in assay [3], 3.9% (inactive); in assay [7] it was -1.51% (inactive); in assay [8] it was -11.7% (inactive). The inhibition of aggregation in assay [2] was -27% (inactive). Further, the nuclei count came out at 116% in assay [2] and 95.6% in assay [3]. Further, the fluorescence slope in assay [4] is -0.532 (inactive); in assay [6] it was 0.00567 (inactive). In addition, in assay [5], the NADPH fluorescence slope was -1.2e-05 (inactive).

As to `CCNC(=O)N1c2ccc(OCC)cc2C(C)=CC1(C)C`, in assay [1], the cell count is 599. Also, the inhibition in assay [1] was 2.5% (inactive); in assay [3], -34% (inactive); in assay [7] it was -6.26% (inactive); in assay [8] it was 4.09% (inactive). Besides, the inhibition of aggregation in assay [2] is 37.2% (inactive). The nuclei count in assay [2] is 94.1%; in assay [3], 102%. The fluorescence slope was -0.588 (inactive) in assay [4] and 0.00404 (inactive) in assay [6]. The NADPH fluorescence slope in assay [5] was -3e-05 (inactive).

Take `Cc1ccc(-c2nnc3ccc(SCC(=O)NCc4ccco4)nn23)cc1`: in assay [1], the cell count is 421. Further, the inhibition was 0.7% (inactive) in assay [1], 17.1% (inactive) in assay [3], 4.93% (inactive) in assay [7] and 7.2% (inactive) in assay [8]. Further, the inhibition of aggregation in assay [2] was 0.7% (inactive). Moreover, the values for the nuclei count in assay [2] and in assay [3] were 117% and 99.7%, respectively. Moreover, the fluorescence slope in assay [4] is -0.234 (inactive); in assay [6] it was 0.00584 (inactive). Also, in assay [5], the NADPH fluorescence slope was -7.9e-06 (inactive).

In the case of `C=C(C)COc1ccc(-c2nc(N)ncc2Oc2ccccc2OCC)c(O)c1`, the cell count in assay [1] was determined as 291. The inhibition is -11% (inactive) in assay [1], -17.8% (inactive) in assay [3], 17.7% (inactive) in assay [7] and -3.29% (inactive) in assay [8]. For the same compound, in assay [2], the inhibition of aggregation is -19.9% (inactive). In addition, the nuclei count in assay [2] was 111%; in assay [3], 114%. For the same compound, the fluorescence slope in assay [4] is -0.655 (inactive); in assay [6] it was 0.00507 (inactive). For the same compound, the NADPH fluorescence slope in assay [5] was 4.1e-05 (inactive).

Turning to `CNC(=O)c1c(O)c2cccc3c2n(c1=O)CC3`, the cell count in assay [1] was 446. For the same compound, the inhibition is -8.8% (inactive) in assay [1], -60.1% (inactive) in assay [3], 1.98% (inactive) in assay [7] and -8.91% (inactive) in assay [8]. Besides, in assay [2], the inhibition of aggregation is -3.8% (inactive). Further, the nuclei count in assay [2] came to 57%; in assay [3], 99%. Further, the values for the fluorescence slope in assay [4] and in assay [6] were -0.545 (inactive) and 0.00595 (inactive), respectively. Besides, the NADPH fluorescence slope in assay [5] is -5.3e-05 (inactive).

Take `CCNc1nc(N2CCCCC2)nc(-n2nnc(C(=O)OCC)c2C)n1`: in assay [1], the cell count worked out at 550. Moreover, the inhibition was -5.3% (inactive) in assay [1], 27.7% (inactive) in assay [3], -2.26% (inactive) in assay [7] and 4.91% (inactive) in assay [8]. In assay [2], the inhibition of aggregation was 1.6% (inactive). For the same compound, the nuclei count in assay [2] was determined as 92.5%; in assay [3], 66.8%. Also, the fluorescence slope is -0.613 (inactive) in assay [4] and 0.00368 (inactive) in assay [6]. Moreover, in assay [5], the NADPH fluorescence slope is -6.3e-05 (inactive).

For the compound `Cc1ccc2[nH]c(=O)c(CN(CCCO)S(=O)(=O)c3c(C)ccc4nsnc34)cc2c1`, the cell count in assay [1] was 334. Besides, the inhibition in assay [1] was -2.5% (inactive); in assay [3] it was -54.5% (inactive); in assay [7], 11.1% (inactive); in assay [8] it was 29.7% (inactive). In addition, the inhibition of aggregation in assay [2] is -11.4% (inactive). The nuclei count in assay [2] is 103%; in assay [3], 120%. Moreover, the fluorescence slope was -0.459 (inactive) in assay [4] and 0.00552 (inactive) in assay [6]. Moreover, the NADPH fluorescence slope in assay [5] was -3e-05 (inactive).

In the case of `CCOc1cc(C2C(C#N)=C(N)OC(C)=C2C(C)=O)cc(Br)c1O` (centres undefined), the cell count in assay [1] was determined as 235. Besides, the inhibition is 11% (inactive) in assay [1], -29.3% (inactive) in assay [3], 12.3% (inactive) in assay [7] and 20.1% (inactive) in assay [8]. The inhibition of aggregation in assay [2] is -9.7% (inactive). Besides, the results for the nuclei count in assay [2] and in assay [3] were 95.5% and 97.7%, respectively. The fluorescence slope is -0.252 (inactive) in assay [4] and 0.00684 (inactive) in assay [6]. In addition, the NADPH fluorescence slope in assay [5] was -2.9e-05 (inactive).

By inhibition is commonly meant the relative decrease from the control value, in per cent.
